# What was measured:
# mature BACE1 ectodomain [1] = molecular target: T1, mature BACE1 ectodomain (Homo sapiens, UniProt P56817); experiment: WaterLOGSY ligand-observed NMR binding; conditions: 30-fold excess of ligand, performed once
# Outline: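 Ligand-observed NMR on 5 µM mature ectodomain with 0.15 mM ligand (1:30 protein/ligand, ligand from 100 mM DMSO-d6 stock) and D2O added. Recorded at 27 °C on a 600 MHz spectrometer with cryoprobe. Both 1D 1H and WaterLOGSY spectra acquired: 32K points, 14 ppm sweep width, 128 scans. Run at physiological pH, then repeated at acidic pH.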
# BACE1 D32N mutant = BACE1 D32N mutant (Homo sapiens, UniProt P56817, D93N); experiment: SPR binding to BACE1 D32N mutant; conditions: BACE1 D32N catalytic-site mutant
# Outline: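 Catalytic-site D32N ectodomain (residues −16 to 393, C-terminal His- plus StrepII-tag), expressed in and purified from E. coli. Amine-coupled to a CM7 chip and run under conditions similar to wild type: 25 °C, 30 s injections at 30 µL/min, DMSO solvent correction. Concentration series 0.03, 0.06, 0.13, 0.25 and 0.50 mM.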
# mature BACE1 ectodomain [2] = molecular target: T1, mature BACE1 ectodomain; experiment: SPR binding to immobilized WT BACE1
# Outline: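 Mature ectodomain and a neutravidin reference were amine-coupled on CM7 chips; runs at 25 °C. Running buffers: HBS-N pH 7.4, or 10 mM NaOAc pH 4.5 with 150 mM NaCl; both with 0.05% Tween 20 and 5% DMSO. Injections 30 s at 30 µL/min, with DMSO correction over 2.5–6.5%. Screened at 0.25 mM in duplicate (forward and reverse order) against BACE1, neutravidin and a blank spot. Top 10% retested over 0.03–0.500 mM (8 points, 1.5-fold).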
# mature BACE1 ectodomain [3] = molecular target: T1, mature BACE1 ectodomain; experiment: SPR competition with OM99-2; conditions: binding before and after OM99-2 injection, pH 4.5
# Outline: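 Run at pH 4.5 on immobilized wild-type ectodomain: 10 mM NaOAc, 150 mM NaCl, 0.05% Tween 20, 5% DMSO, 25 °C. Fragments injected before and after an injection of the peptide inhibitor OM99-2; binding responses compared. Concentration series 0.03, 0.06, 0.13, 0.25 and 0.50 mM.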
# T1 sequence (P56817 46-454 limits assumed): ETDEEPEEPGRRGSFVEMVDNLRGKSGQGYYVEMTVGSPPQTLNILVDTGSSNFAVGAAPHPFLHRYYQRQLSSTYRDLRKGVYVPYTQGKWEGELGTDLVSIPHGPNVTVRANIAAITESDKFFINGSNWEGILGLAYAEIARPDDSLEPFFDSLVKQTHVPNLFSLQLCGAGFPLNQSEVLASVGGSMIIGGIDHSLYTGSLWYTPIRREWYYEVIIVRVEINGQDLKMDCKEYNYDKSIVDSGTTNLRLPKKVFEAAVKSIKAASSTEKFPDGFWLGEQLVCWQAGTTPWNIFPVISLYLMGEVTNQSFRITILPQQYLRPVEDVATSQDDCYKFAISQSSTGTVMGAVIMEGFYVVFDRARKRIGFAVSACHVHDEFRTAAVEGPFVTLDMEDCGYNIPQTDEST
# Sequence of BACE1 D32N mutant (P56817 46-454 D93N): as the sequence (P56817 46-454 limits assumed) above, with D48N counted along it
SPR D32N binding (BACE1 D32N mutant),SPR OM99-2 competition (mature BACE1 ectodomain [3]),WaterLOGSY signal at pH 4.5 (mature BACE1 ectodomain [1]; pH 4.5),SPR binding to WT BACE1 (mature BACE1 ectodomain) (mature BACE1 ectodomain [2]; pH not stated),SMILES,WaterLOGSY signal at pH 7.5 (mature BACE1 ectodomain [1]),"SPR binding at pH 4.5 (mature BACE1 ectodomain [2]; WT BACE1, pH 4.5)"
lost binding,drastically reduced,strong positive,bound strongly,"CC1(c2ccccc2)COCC(N)=N1 (centres unmarked) [Compound 14, 5-Methyl-5-phenyl-2,6-dihydro-1,4-oxazin-3-amine]",,
bound,reduced binding,,,"CN(C)c1nc(N2CCCC2)nc2ccccc12 [Compound 12, N,N-Dimethyl-2-pyrrolidin-1-yl-quinazolin-4-amine]",clear positive,

SMILES,SPR D32N binding (BACE1 D32N mutant),SPR OM99-2 competition (mature BACE1 ectodomain [3]),WaterLOGSY signal at pH 4.5 (mature BACE1 ectodomain [1]; pH 4.5),SPR binding to WT BACE1 (mature BACE1 ectodomain) (mature BACE1 ectodomain [2]; pH not stated),WaterLOGSY signal at pH 7.5 (mature BACE1 ectodomain [1]),"SPR binding at pH 4.5 (mature BACE1 ectodomain [2]; WT BACE1, pH 4.5)"
"Brc1cc2c(N3CCNCC3)nccn2c1 [Compound 10, 7-Bromo-1-piperazin-1-yl-pyrrolo[1,2-a]pyrazine]",bound,bound,,,clear positive,nonspecific binding
